Assay outcomes as filed in PubChem BioAssay.
A selection: hits, their analogues and other compounds. The true share with any hit is near 1.5%.
CXCR6 inh – CXCR6 (human) receptor inhibition. 360,000 tested, 0.36% active. CHO-K1 PathHunter CXCR6 beta-arrestin, luminescence. inhibition, % at 20 µM. O00574; in the data active = inhibition above about 34%, passing the limit was not always enough;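 also: antagonist mode with CXCL16 agonist at 10 nM final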
APJ antag – blocks the human apelin receptor APJ; CHO-K1 APJ beta-arrestin complementation, luminescence; inhibition, % at 20 µM; 330,000 tested, 0.32% active; AID 2521;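 active = inhibition above about 40% at 20 µM, limit read from the data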;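 also: cells challenged with 10 nM apelin-13 agonist together with compound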
APJ ag – activates the human apelin receptor APJ; P35414; CHO-K1 APJ PathHunter beta-arrestin, luminescence; 0% DMSO wells, 100% apelin; activation, % at 20 µM; 330,000 tested, 0.11% active;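 active = activation more than six SD over the plate average, tested at 20 µM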
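assay system = CHO-K1 APJ beta-arrestin complementation cell line | input = cell density 1000 per well | dosing = compound 20 µM once, DMSO 1% | timing = compound 90 min 25 °C, reagent 1 h | measured by = luminescence from split beta-galactosidase complementation, Galacton Star/Emerald II substrate | read-out basis = APJ agonist activity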
CCR6 antagonist – blocks CCL20-driven beta-arrestin recruitment at human CCR6 | 340,000 tested, 0.49% active | inhibition, % at 20 µM | CHO-K1 CCR6 PathHunter beta-arrestin, luminescence, CCL20-stimulated | P51684;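 active = compounds whose inhibition of the agonist-driven luminescence signal at 20 µM reaches about 50%, limit read from the data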;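 also: cells stimulated with CCL20 at 14 nM final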
EBI2 antag – antagonists of human EBI2 receptor; 360,000 tested, 0.81% active; inhibition, % at 5 µM; EBI2 beta-arrestin recruitment, luminescence, 7a,25-OHC stimulated; in the data active = inhibition above about 38%;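 also: enzyme fragment complementation signal reports receptor beta-arrestin coupling in cells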
Target sequence (P32249 whole entry, looked up, the tested form may be a part): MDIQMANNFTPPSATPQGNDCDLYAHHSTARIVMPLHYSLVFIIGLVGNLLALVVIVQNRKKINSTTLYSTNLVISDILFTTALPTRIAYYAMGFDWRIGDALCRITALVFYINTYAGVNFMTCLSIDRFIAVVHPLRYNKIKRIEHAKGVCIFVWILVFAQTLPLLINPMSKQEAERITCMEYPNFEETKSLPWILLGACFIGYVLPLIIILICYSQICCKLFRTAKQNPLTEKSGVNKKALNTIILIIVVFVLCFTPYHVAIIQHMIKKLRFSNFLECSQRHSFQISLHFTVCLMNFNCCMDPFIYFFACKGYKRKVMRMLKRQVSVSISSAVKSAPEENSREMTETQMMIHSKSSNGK
EBI2 antag conf – EBI2 (human) antagonism, single concentration confirmation | inhibition, % at 5 µM | AID 651997 | EBI2 beta-arrestin luminescence, 7a,25-OHC antagonism | 2,400 tested, 29% active | shares compounds with EBI2 antag;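 active = inhibition of at least 50%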
EBI2 ag – counter-screen for EBI2 antagonists: EBI2 agonist activity; shares compounds with EBI2 antag; EBI2-expressing cells, agonist mode, luminescence, 60 min; 0% vehicle, 100% 7α,25-dihydroxycholesterol control; activation, % at 5 µM; 2,400 tested, under 10 active;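 active = activation of at least 50%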
bGal cs – counter-screen for EBI2 antagonists: E. coli beta-galactosidase inhibition; shares compounds with EBI2 antag; purified beta-galactosidase, luminescent Galacton Star, 15 min; inhibition, % at 5 µM; 2,400 tested, 1% active;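 active = replicate-average signal at least 3 plate SD below neutral wells, shown as high inhibition, flagging enzyme-inhibiting false positives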;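 also: higher means stronger loss of beta-gal luminescence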
A number is an active result; i = inactive; nt = no result given.

SMILES | CXCR6 inh | APJ antag | APJ ag | CCR6 antagonist | EBI2 antag | EBI2 antag conf | EBI2 ag | bGal cs
Clc1ccc(Nc2ccc(NCc3ccccc3)nn2)cc1 | i | i | i | i | 63.1 | i | i | i
O=C(/C=C/c1ccc2c(c1)OCO2)N1CCN(c2n[nH]c(=O)[nH]c2=O)CC1 | i | i | i | i | i | nt | nt | nt
CC(C)CCNCC(=O)NC(c1ccccc1)c1ccccc1 | i | i | i | i | i | nt | nt | nt
Cc1cc(C)c2cc(C(=O)N3CCC(Cc4ccccc4)CC3)[nH]c2c1 | i | i | i | i | 64 | i | i | i
CCOC(=O)c1sc2nc(C)nc(NCc3ccc(F)cc3)c2c1C | i | i | i | i | 45.0 | i | i | i
O=C(COc1ccc(Cl)cc1)N1CCN(C(=O)c2ccccc2F)CC1 | i | i | i | i | 82 | i | i | i
COc1cccc(N2CCN(C(=O)c3ccc4ccccc4c3)CC2)c1 | i | i | i | i | 62.4 | i | i | i
CC(C)(C)NC(=O)C(=O)NNC(=O)c1cccc(F)c1 | i | i | i | i | i | nt | nt | nt
O=C(COc1ccccc1)N1CCN(c2nnc(-c3ccccc3)c3ccccc23)CC1 | i | i | i | i | 71.2 | i | i | i
COc1ccc(N(CC(=O)NCCSc2ccc(C)cc2)S(=O)(=O)c2ccccc2)c(OC)c1 | i | i | i | i | 81.2 | i | i | i
COc1ccc(-n2ncc(C(=O)N3CCN(c4ccc(F)cc4)CC3)c2C)cc1 | i | i | i | i | i | nt | nt | nt
CCOC(=O)N1CCN(C(=O)COc2cc(C)c(Cl)c(C)c2)CC1 | i | i | i | i | 82.7 | 62.9 | i | i
N#Cc1nc(Cc2cccc3ccccc23)oc1NCc1ccc(F)cc1 | i | i | i | i | 45.4 | i | i | i
COc1ccc([C@H]2CC(=O)C=C(c3ccc4ncccc4c3)C2)cc1OC | i | i | i | i | 47.3 | i | i | i
O=C(/C=C/c1ccccc1)N1CCN(CC(O)COc2ccccc2)CC1 (configuration not stated) | i | i | i | i | 82.1 | 54.5 | i | i
Cc1ccc(C)c(N2CCN(S(=O)(=O)c3cc4c(cc3Cl)NC(=O)CO4)CC2)c1 | i | i | i | i | i | nt | nt | nt
CCCCN1C(=O)C(CC(=O)NC2CC2)CC(C(=O)N2CCOCC2)=C1C (configuration not stated) | i | nt | nt | nt | i | nt | nt | nt
COc1ccc([C@H]2CC(=O)C=C(c3cccc(OC)c3OC)C2)cc1OC | i | i | i | i | i | nt | nt | nt
Cc1nnnn1CC(=O)Nc1cccc([N+](=O)[O-])c1 | i | i | i | i | i | nt | nt | nt
Cc1ccc(S(=O)(=O)N(C)C)cc1NC(=O)COC(=O)c1sc2cc(Cl)ccc2c1Cl | i | i | i | i | i | nt | nt | nt
CCOc1ccc(Br)cc1S(=O)(=O)Nc1ccc(C(=O)Nc2ccc(C)cc2)cc1 | i | i | i | i | 56 | i | i | i
COc1ccc(N2CCN(C(=O)c3ccc4c(c3)CC(c3ccccc3)OC4=O)CC2)cc1 (configuration not stated) | i | i | i | i | 91 | 78 | i | i
COc1ccc(/C=N/NC(=S)NC2CCS(=O)(=O)C2)cc1OC (configuration not stated) | i | i | i | i | i | nt | nt | nt
O=C(c1cc2c(s1)-c1ccccc1OC2)N1CCN(c2ccccn2)CC1 | i | i | i | i | 44.7 | i | i | i
O=C(/C=C/c1ccccc1)Nc1ccc(N2CCCCC2)cc1 | i | i | nt | i | i | nt | nt | nt
SMILES | CXCR6 inh | APJ antag | APJ ag | CCR6 antagonist | EBI2 antag | EBI2 antag conf | EBI2 ag | bGal cs
Cc1ccc(SCC(=O)N2CCN(S(=O)(=O)c3cccs3)CC2)cc1 | i | i | i | i | 76 | i | i | i
COc1ccc(C2CC(c3ccccc3)=NN2C(=O)COC(=O)c2ccc(S(C)(=O)=O)cc2)cc1 (configuration not stated) | i | i | i | i | i | nt | nt | nt
C(=C/c1nccc2c1[nH]c1ccccc12)/c1ccc2c(c1)OCO2 | i | nt | nt | i | 56.3 | i | i | i
CCc1nccn1CCC(=O)NC1CC(C)(C)Cc2c1cnn2-c1cccc(F)c1 (configuration not stated) | i | i | i | i | i | nt | nt | nt
Cn1cccc1Cc1nnc(SCC(=O)Nc2cccc(F)c2)n1CCc1ccccc1 | i | i | i | i | 45 | i | i | i
O=C(NCCOc1ccc(Cl)cc1)c1cccc(S(=O)(=O)N2CCCC2)c1 | i | i | i | i | 56 | i | i | i
Cc1ccc(S(=O)(=O)N2CCN(C(=O)COc3ccc(Br)cc3)CC2)cc1 | i | i | i | i | 94 | 72 | i | i
Cn1c(=O)c(=O)n(C)c2cc([N+](=O)[O-])c([N+](=O)[O-])cc21 | i | i | i | i | i | nt | nt | nt
COc1ccc(S(=O)(=O)N2CCN(C(=O)COc3ccccc3)CC2)cc1 | i | i | i | i | i | nt | nt | nt
COc1ccc(C2CC(c3ccccc3)=NN2C(=O)COC(=O)c2cc(S(=O)(=O)N3CCOCC3)ccc2F)cc1 (configuration not stated) | i | i | i | i | 54.0 | 52.5 | i | i
CCOC(=O)c1ccc(Nc2cc(C)nc(-c3ccccc3)n2)cc1 | i | i | i | i | 56.7 | i | i | i
COc1ccc(S(=O)(=O)NC2CC(=O)N(c3cccc(F)c3)C2)cc1OC (configuration not stated) | i | i | i | i | i | nt | nt | nt
CCN1CCN(C(=O)/C=C/c2ccc3c(c2)OCO3)CC1 | i | i | i | i | 66 | i | i | i
Cc1ccc(CNC(=O)C2CCC(CNS(=O)(=O)c3cccs3)CC2)cc1 (configuration not stated) | i | i | i | i | 65.6 | i | i | i
CCCN(CCC)CCCNC(=O)C1CCC(CNS(=O)(=O)c2cccc3nsnc23)CC1 (configuration not stated) | i | i | i | i | i | nt | nt | nt
O=C(COc1ccccc1)N1CCN(S(=O)(=O)c2ccc(Br)cc2)CC1 | i | i | i | i | 64 | i | i | i
NC(=O)c1ccc(N=Nc2c(-c3ccccc3)[nH]n(-c3ccccc3)c2=O)cc1 | nt | i | i | nt | nt | nt | nt | nt
c1ccc(Cn2cc(CNc3ccccc3)nn2)cc1 | i | i | i | i | 49.0 | i | i | i
CCOc1ccc(NC(=S)N(CCOC)C2CCN(C(C)C)CC2)cc1 | i | i | i | i | 53.8 | i | i | i
COc1ccc(N2CCN(C(=O)c3ccc4[nH]c(C)c(C)c4c3)CC2)cc1 | i | i | i | i | 84.9 | 72.6 | i | i
O=C(Cn1cc(C(F)(F)F)cc(Cl)c1=O)NC1CCS(=O)(=O)C1 (configuration not stated) | i | i | i | i | i | nt | nt | nt
O=C(NCC(c1cccs1)N1CCOCC1)c1cc(S(=O)(=O)N2CCOCC2)ccc1Cl (configuration not stated) | i | nt | nt | i | i | nt | nt | nt
